# Assay results: ChEMBL document CHEMBL4622968, “Discovery of [1,2,4]triazolo[4,3-a]pyridines as potent Smoothened inhibitors targeting the Hedgehog pathway with improved antitumor activity in vivo” (Bioorg Med Chem, 2020)
# Key:
# HeLa = test: Antiproliferation activity against human HeLa cells assessed as reduction in cell viability incubated for 72 hrs by MTT assay; type: functional, cell-based
# Summary of the method: (§1)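 MTT assay. Cells were plated overnight and exposed to a range of concentrations for 72 h. MTT was then added for 4 h and absorbance read at 570 nm. Inhibition% = [(control − compound)/(control − blank)] × 100. IC50 was fitted from the curves. Mean ± S.D. of 3–5 separate experiments. RPMI 1640 + 10% FBS; MCF10A in DMEM/F12 with 5% horse serum, EGF, hydrocortisone, insulin and cholera toxin.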
# MDA-MB-231 = test: Antiproliferation activity against human MDA-MB-231 cells assessed as reduction in cell viability incubated for 72 hrs measured after 4 hrs by MTT assay; type: functional, cell-based; summary of the method: as §1
# MCF7 = test: Antiproliferation activity against human MCF7 cells assessed as reduction in cell viability incubated for 72 hrs by MTT assay; type: functional, cell-based; conditions: MCF7, 72 h; summary of the method: as §1
# A549 = test: Antiproliferation activity against human A549 cells assessed as reduction in cell viability incubated for 72 hrs by MTT assay; type: functional, cell-based; conditions: A549, 72 h; summary of the method: as §1
# T47D = test: Antiproliferation activity against human T47D cells assessed as reduction in cell viability incubated for 72 hr by MTT assay; type: functional, cell-based; summary of the method: as §1
# [1] = Inhibition of hedgehog pathway in mouse NIH/3T3 cells harboring GRE-Luc assessed as inhibition of SAG-induced Hh signaling pathway by dual luciferase reporter gene assay; type: cell-based; conditions: NIH3T3
# Summary of the method: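 NIH3T3 cells co-transfected with 8×3' Gli-BS-delta51-Luc II firefly reporter and pRL-TK Renilla plasmid; after 24 h treated with compounds plus SAG (pathway activator). Gli luciferase normalized to Renilla (dual-luciferase read-out); IC50 = concentration halving normalized signal; mean ± S.D. of 3–5 separate experiments.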
# U-251 = test: Antiproliferation activity against human U251 cells assessed as reduction in cell viability incubated for 72 hrs by MTT assay; type: functional, cell-based; conditions: U-251, 72 h; summary of the method: as §1
# MDA-MB-468 = test: Antiproliferation activity against human MDA-MB-468 cells assessed as reduction in cell viability incubated for 72 hr by MTT assay; type: functional, cell-based; conditions: MDA-MB-468, 72 h; summary of the method: as §1
# AN3-CA = test: Antiproliferation activity against human AN3CA cells assessed as reduction in cell viability incubated for 72 hr by MTT assay; type: functional, cell-based; summary of the method: as §1
# Protein smoothened [2] = target: T1, Protein smoothened (Homo sapiens, UniProt Q99835); test: Binding affinity to recombinant human Smo receptor assessed as dissociation constant at equilibrium by SPR analysis
# T1 sequence (Q99835 whole entry): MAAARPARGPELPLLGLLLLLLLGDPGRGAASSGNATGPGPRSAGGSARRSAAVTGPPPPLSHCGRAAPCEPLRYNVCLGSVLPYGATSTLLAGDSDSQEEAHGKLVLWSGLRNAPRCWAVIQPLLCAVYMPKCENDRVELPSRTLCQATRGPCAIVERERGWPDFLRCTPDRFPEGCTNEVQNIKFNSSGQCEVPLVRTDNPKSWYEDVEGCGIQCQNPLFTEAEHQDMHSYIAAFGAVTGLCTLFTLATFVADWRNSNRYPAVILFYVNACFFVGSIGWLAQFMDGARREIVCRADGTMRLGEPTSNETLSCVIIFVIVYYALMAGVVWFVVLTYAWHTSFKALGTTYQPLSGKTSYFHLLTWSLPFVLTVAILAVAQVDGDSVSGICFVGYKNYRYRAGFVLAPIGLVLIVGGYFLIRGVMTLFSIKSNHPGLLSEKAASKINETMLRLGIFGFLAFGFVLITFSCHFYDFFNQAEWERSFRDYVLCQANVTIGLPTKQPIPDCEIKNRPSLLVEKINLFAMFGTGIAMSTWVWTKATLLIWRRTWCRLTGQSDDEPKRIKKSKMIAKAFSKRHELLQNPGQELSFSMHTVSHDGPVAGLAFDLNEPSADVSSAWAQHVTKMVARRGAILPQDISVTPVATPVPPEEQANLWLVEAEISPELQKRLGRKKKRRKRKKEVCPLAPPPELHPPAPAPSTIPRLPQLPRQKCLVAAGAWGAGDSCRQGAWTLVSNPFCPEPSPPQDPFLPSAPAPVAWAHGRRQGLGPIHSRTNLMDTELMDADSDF
# Protein smoothened [3] = target: T1, Protein smoothened; test: Binding affinity to recombinant human Smo receptor assessed as association rate constant by SPR analysis
# Summary of the method: (§2)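 Surface plasmon resonance with recombinant Smo protein, run in PBS at a flow rate of 2 μL/s and 4 °C. Analytes were injected at 2.5, 5 and 10 μM. The chip was regenerated with 0.5% SDS:glycine-HCl pH 2.0 (1:1). ka, kd, Rmax, KA and KD came from a global fit of the sensorgrams.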
# Protein smoothened [4] = target: T1, Protein smoothened; test: Binding affinity to recombinant human Smo receptor assessed as dissociation rate constant by SPR analysis; summary of the method: as §2
# Protein smoothened [5] = target: T1, Protein smoothened; test: Binding affinity to recombinant human Smo receptor assessed as association constant at equilibrium by SPR analysis
# Protein smoothened [6] = target: T1, Protein smoothened; test: Binding affinity to recombinant human Smo receptor assessed as maximum response at equilibrium by SPR analysis; summary of the method: as §2
IC50 (HeLa),IC50 (MDA-MB-231),IC50 (MCF7),IC50 (A549),IC50 (T47D),IC50 [1],IC50 (U-251),IC50 (MDA-MB-468),Kd (Protein smoothened [2]),Ka (Protein smoothened [3]),Kdiss (Protein smoothened [4]),KA (Protein smoothened [5]),Rmax (Protein smoothened [6]),SMILES,IC50 (AN3-CA)
> 100 µM,> 100 µM,78.2 µM,61.3 µM,> 100 µM,0.285 µM,> 100 µM,21.6 µM,,,,,,O=C(Nc1ccc(Cl)c(-c2nnc3c(Cl)cccn23)c1)c1ccc(Cl)cc1Cl,84.8 µM
> 100 µM,> 100 µM,> 100 µM,72.3 µM,> 100 µM,> 10 µM,> 100 µM,57.6 µM,,,,,,O=C(Nc1ccc(Cl)c(-c2nnc3c(Cl)cccn23)c1)c1c(F)cccc1Cl,> 100 µM
75.5 µM,92 µM,96.4 µM,> 100 µM,> 100 µM,1.08 µM,79 µM,> 100 µM,,,,,,O=C(Nc1ccc(Cl)c(-c2nnc3c(Cl)cccn23)c1)c1ccccn1,> 100 µM
> 100 µM,75 µM,> 100 µM,> 100 µM,> 100 µM,8.22 µM,> 100 µM,> 100 µM,,,,,,O=C(Nc1ccc(Cl)c(-c2nnc3c(Cl)cccn23)c1)c1ccc(F)cc1Cl,> 100 µM
> 100 µM,> 100 µM,94.2 µM,> 100 µM,> 100 µM,1.77 µM,> 100 µM,> 100 µM,,,,,,CS(=O)(=O)c1ccc(C(=O)Nc2ccc(Cl)c(-c3nnc4c(Cl)cccn34)c2)cc1,> 100 µM
61.9 µM,> 100 µM,62.8 µM,> 100 µM,70.8 µM,0.096 µM,> 100 µM,22.3 µM,13.6 µM,111 M⁻¹ s⁻¹,1.51 ×10⁻³ /s,7.35 ×10⁴ /M,49.2 RU,O=C(Nc1ccc(Cl)c(-c2nnc3c(Cl)cccn23)c1)c1ccc(C(F)(F)F)cc1F,41.2 µM
87.5 µM,89.7 µM,> 100 µM,35.8 µM,> 100 µM,> 10 µM,> 100 µM,> 100 µM,,,,,,O=C(Nc1ccc(Cl)c(-c2nnc3c(Cl)cccn23)c1)c1cccnc1Cl,> 100 µM
> 100 µM,> 100 µM,> 100 µM,> 100 µM,> 100 µM,> 10 µM,> 100 µM,34.3 µM,,,,,,Cc1cc(Cl)ccc1C(=O)Nc1ccc(Cl)c(-c2nnc3c(Cl)cccn23)c1,> 100 µM
> 100 µM,> 100 µM,81.6 µM,> 100 µM,> 100 µM,5.2 µM,> 100 µM,> 100 µM,,,,,,O=C(Nc1ccc(Cl)c(-c2nnc3c(Cl)cccn23)c1)c1ccc(C(F)(F)F)cc1Cl,> 100 µM
> 100 µM,59.9 µM,92.2 µM,> 100 µM,83.8 µM,0.727 µM,> 100 µM,> 100 µM,,,,,,O=C(Nc1ccc(Cl)c(-c2nnc3c(Cl)cccn23)c1)c1ccccc1Cl,> 100 µM
